According to publication PMC6217529 (ACS Omega, 2018):
“Also recorded” adds a separate entry of the source.

Key:
[1] = test system: mice; assay: Edema inducing activity in mice foot pads; assay type: in vivo; settings: up to 100 μg
[2] = test system: mice; assay: Hemorrhagic activity in mice, intradermal; assay type: in vivo; settings: up to 100 μg
[3] = test system: platelets (PRP); assay: Epinephrine-induced platelet aggregation in PRP; assay type: cell-based, human; settings: agonist epinephrine
Procedure, shortened: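 Platelet-rich plasma (PRP) and platelet-poor plasma (PPP) were prepared from fresh blood of healthy human donors, and PRP was adjusted with PPP to 3.1 × 10^8 platelets/mL at 37 °C. PRP was pre-incubated with test compound (10, 20 or 30 μg) in a 0.25 mL reaction volume. Aggregation was started with 5 μM epinephrine and traced on a dual-channel optical lumi-aggregometer. Inhibition % was plotted against dose, from three independent experiments.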

Row | hemorrhage in experimental mice (in words) [2] | Structure (SMILES) | edema in experimental mice (in words) [1] | ability to inhibit epinephrine-induced platelet aggregation (in words) [3]
1 | anti-hemorrhagic | Cn1c(-c2ccc(Br)s2)nc2cc(-c3nnc(-c4cc(-c5cc(F)cc(F)c5)nc5ccccc45)o3)ccc21 [8a, 2-(2-(5-Bromothiophen-2-yl)-1-methyl-1H-benzo[d]imidazol-5-yl)-5-(2-(3,5-difluorophenyl)quinolin-4-yl)-1,3,4-oxadiazole] | anti-edema; also recorded: active in preventing hemorrhage and edema | able to inhibit the epinephrine-induced platelet aggregation
2 | anti-hemorrhagic | Cn1c(-c2ccc(Br)s2)nc2cc(-c3nnc(-c4cc(-c5ccc(Cl)cc5Cl)nc5ccccc45)o3)ccc21 [8d, 2-(2-(5-Bromothiophen-2-yl)-1-methyl-1H-benzo[d]imidazol-5-yl)-5-(2-(2,4-dichlorophenyl)quinolin-4-yl)-1,3,4-oxadiazole] | anti-edema; also recorded: active in preventing hemorrhage and edema | but not the 8d sample
